Entries after “also recorded” stand apart in the source; their conditions may differ. Read-outs that look alike come from different tables or passages of the source.
Legend:
[1] = tested on: CYP3A4/CYP3A5‐dependent metabolism; format: in vivo, patients (kidney transplant recipients with late ABMR); conditions: for C0/D ratio: week 12, median [IQR]
CYP2C19 and CYP3A4 = experiment: Pantoprazole pharmacokinetics; format: in vivo, patients (kidney transplant recipients with late ABMR)
Summary of the method: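 20 mg pantoprazole given as an i.v. bolus on day 0, week 12 and week 52. At day 0 and week 12, dosing preceded study injection. EDTA blood was drawn pre-dose and 1, 2, 3, 4, 5 and 6 h after dosing, spun at 2000 g for 10 min at 4°C and stored at −80 °C. Plasma levels measured by HPLC-MS/MS. Noncompartmental Cmax, AUC0-last, AUC0-inf and T1/2 reported as median (IQR); Wilcoxon/Mann–Whitney tests.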

[2] = earlier studies; cited from earlier work
CYP enzymes = conditions: critically ill patients; cited from earlier work
CYP3A4/CYP3A5 = format: in vivo, patients (kidney transplant recipients with late ABMR); conditions: human, whole blood, C0 level; for C0 at 12 week: week 12, median [IQR]
CYP3A4 [3] = conditions: patients with rheumatoid arthritis; cited from earlier work
Liver parameters = format: in vivo, patients (kidney transplant recipients with late ABMR); conditions: ALAT, AST, CHE
C‐reactive protein (CRP) = experiment: High‐sensitive CRP under clazakizumab; format: in vivo, patients (kidney transplant recipients with late ABMR); conditions: clazakizumab 25 mg s.c. 4‐weekly
Summary of the method: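 Serum high-sensitivity CRP measured by latex particle-enhanced immunoturbidimetric assay on an automated analyser (functional sensitivity 0.03 mg/dl). Randomised double-blind design: clazakizumab 25 mg s.c. or 0.9% saline placebo every 4 weeks to week 12, then open clazakizumab 4-weekly to week 52. Data given as median (IQR).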

[4] = tested on: late antibody‐mediated rejection (ABMR); conditions: cited from earlier work
CYP3A4 [5] = conditions: 19 patients with active rheumatoid arthritis; cited from earlier work
[6] = Clazakizumab arm (n = 10), median (IQR)
[7] = Placebo arm (clazakizumab in part B), median (IQR)
[8] = Placebo arm (n = 10), median (IQR)

In the case of `CO[C@H]1C[C@@H]2CC[C@@H](C)[C@@](O)(O2)C(=O)C(=O)N2CCCC[C@H]2C(=O)O[C@H]([C@H](C)C[C@@H]2CC[C@@H](OCCO)[C@H](OC)C2)CC(=O)[C@H](C)/C=C(\C)[C@@H](O)[C@@H](OC)C(=O)[C@H](C)C[C@H](C)/C=C/C=C/C=C/1C` [everolimus], the “decrease in C0/D ratio” value ([1]; single patient, individual course over the study) is reported as “approximately 50%”.

In the case of `COc1ccnc(C[S+]([O-])c2nc3ccc(OC(F)F)cc3[nH]2)c1OC` (centres unmarked) [pantoprazole], the “Percent change from day 0 to week 12, AUC0‐inf” value (CYP2C19 and CYP3A4; [6]) is reported as 4.0 (−6.4‐80.3) Percent, the “Percent change from day 0 to week 12, T1/2” value (CYP2C19 and CYP3A4; [6]) is reported as 18.4 (−0.4–23.2) Percent and the “Percent change from day 0 to week 52, AUC0‐inf” value (CYP2C19 and CYP3A4; Clazakizumab arm, median (IQR)) is reported as 52.3 (−5.6–64.1) Percent. The “Percent change from day 0 to week 52, AUC0‐last” value (CYP2C19 and CYP3A4; Clazakizumab arm, median (IQR)) was 41.9 (0.4–84.5) Percent, the “Percent change from day 0 to week 52, Cmax” value (CYP2C19 and CYP3A4; Clazakizumab arm, median (IQR)) was 22.5 (1.6‐37.8) Percent and the “Percent change from day 0 to week 52, T1/2” value (CYP2C19 and CYP3A4; Clazakizumab arm, median (IQR)) was 8.8 (−9.7‐56.8) Percent. The “Percent change from day 0 to week 52, AUC0‐inf” value (CYP2C19 and CYP3A4; [7]) was 0.72 (−42.7–64.0) Percent, the “Percent change from day 0 to week 52, AUC0‐last” value (CYP2C19 and CYP3A4; [7]) was 13.6 (−47.2–50.5) Percent and the “Percent change from day 0 to week 12, AUC0‐inf” value (CYP2C19 and CYP3A4; [8]) was 13.8 (−17.7‐27.8) Percent. For the same molecule, the “Percent change from day 0 to week 12, AUC0‐last” value (CYP2C19 and CYP3A4; [8]) was 15.6 (−18.7‐31.1) Percent, the “Percent change from day 0 to week 12, Cmax” value (CYP2C19 and CYP3A4; [8]) was 5.7 (−10.7‐41.3) Percent and the “Percent change from day 0 to week 12, T1/2” value (CYP2C19 and CYP3A4; [8]) was 0.2 (−14.4‐21.5) Percent. For the same molecule, the “Percent change from day 0 to week 12, AUC0‐inf” value (CYP2C19 and CYP3A4; Total (n = 20), median (IQR)) was 11.6 (−11.7‐31.4) Percent, the “Percent change from day 0 to week 12, AUC0‐last” value (CYP2C19 and CYP3A4; Total (n = 20), median (IQR)) was 10.4 (−8.0‐27.8) Percent and the “Percent change from day 0 to week 12, Cmax” value (CYP2C19 and CYP3A4; Total (n = 20), median (IQR)) was 2.1 (−12.2‐26.3) Percent. The “Percent change from day 0 to week 12, T1/2” value (CYP2C19 and CYP3A4; Total (n = 20), median (IQR)) was 5.9 (−4.5–23.2) Percent, the “Percent change from day 0 to week 52, AUC0‐inf” value (CYP2C19 and CYP3A4; Total, median (IQR)) was 31.9 (−22.5–64.0) Percent and the “Percent change from day 0 to week 52, AUC0‐last” value (CYP2C19 and CYP3A4; Total, median (IQR)) was 25.3 (−15.9–51.7) Percent. The “Percent change from day 0 to week 52, Cmax” value (CYP2C19 and CYP3A4; Total, median (IQR)) was 5.5 (−22.1‐33.6) Percent, the Cmax (CYP2C19 and CYP3A4; human, plasma, iv, 20 mg, Cmax, 20 mg i.v., day 0, Total (n = 20), median (IQR)) was 1490 ng/mL and the half-life (CYP2C19 and CYP3A4; human, plasma, iv, 20 mg, T1/2, 20 mg i.v., day 0, Total (n = 20), median (IQR)) was 1.08 h. For the same molecule, the “half‐life” value [2] was “generally less than two hours”, the “time to complete absorption” value [2] was “about 12 hours” and the “half‐life, fold longer than in this study's patients / healthy volunteers” value (CYP enzymes) was “approximately 5 fold”.

With `C=CC[C@@H]1/C=C(\C)C[C@H](C)C[C@H](OC)[C@H]2O[C@@](O)(C(=O)C(=O)N3CCCC[C@H]3C(=O)O[C@H](/C(C)=C/[C@@H]3CC[C@@H](O)[C@H](OC)C3)[C@H](C)[C@@H](O)CC1=O)[C@H](C)C[C@@H]2OC` [tacrolimus] the C0 at 12 week (CYP3A4/CYP3A5; clazakizumab arm (n = 6)) was 7 ng/mL, the C0 at 12 week (CYP3A4/CYP3A5; placebo arm (n = 7)) was 6.4 ng/mL and the concentration at 0 day (CYP3A4/CYP3A5; baseline, Clazakizumab arm, median (IQR)) was 5.6 ng/mL. The C0/D ratio ([1]; clazakizumab arm (n = 6)) was 2.15 [1.13–4.35] ng/ml/mg and the C0/D ratio ([1]; placebo arm (n = 7)) was 2.0 [0.73–2.03] ng/ml/mg.

For tocilizumab: anti‐IL‐6R antibody, the “effect on CYP activity and simvastatin metabolism” value (CYP3A4 [3]) is given as “restored diminished CYP activity and substantially enhanced the metabolism of simvastatin”.

B1: clazakizumab: monoclonal anti‐IL‐6 antibody (Vitaeris Inc.), 25 mg subcutaneously at 4‐weekly intervals (antibody, chains of the INN, looked up, V domains shown)
VH: EVQLVESGGGLVQPGGSLRLSCAASGFSLSNYYVTWVRQAPGKGLEWVGIIYGSDETAYATSAIGRFTISRDNSKNTLYLQMNSLRAEDTAVYYCARDDSSDWDAKFNLWGQGTLVTVSS
VL: AIQMTQSPSSLSASVGDRVTITCQASQSINNELSWYQQKPGKAPKLLIYRASTLASGVPSRFSGSGSGTDFTLTISSLQPDDFATYYCQQGYSLRNIDNAFGGGTKVEIK
For B1, the “effect on liver parameters” value (Liver parameters) was “no meaningful effect”, the “impact on pantoprazole pharmacokinetics / CYP‐dependent drug metabolism” value (CYP2C19 and CYP3A4; IL‐6 blockade up to 52 weeks) was “no clinically meaningful impact; also recorded: did not enhance CYP‐dependent drug metabolism” and the “effect on CRP levels” value (C‐reactive protein (CRP)) was “suppressed to undetectable levels; also recorded: virtually complete reduction”. The “effect on DSA” value ([4]; after 3 months) was “significant reduction of DSA”, the “effect on ABMR activity (microcirculation inflammation, molecular ABMR scores)” value ([4]; after prolonged treatment) was “modulation of ABMR activity” and the “effect on progression of graft dysfunction” value ([4]; over a period of a year) was “significantly halted the progression of graft dysfunction”.

B2: sarilumab: anti‐IL‐6R antibody (antibody, chains of the INN, looked up, V domains shown)
VH: EVQLVESGGGLVQPGRSLRLSCAASRFTFDDYAMHWVRQAPGKGLEWVSGISWNSGRIGYADSVKGRFTISRDNAENSLFLQMNGLRAEDTALYYCAKGRDSFDIWGQGTMVTVSS
VL: DIQMTQSPSSVSASVGDRVTITCRASQGISSWLAWYQQKPGKAPKLLIYGASSLESGVPSRFSGSGSGTDFTLTISSLQPEDFASYYCQQANSFPYTFGQGTKLEIK
For B2, the “effect on altered simvastatin exposure” value (CYP3A4 [5]) is given as “fully reversed”.

Reference: article PMC8456861 (Transplant International, 2021)
